# Assay results of several laboratories.
# Each line is one published result; the experiments were not run side by side.
# Target: Fibroblast growth factor receptor 2 (FGFR2, Homo sapiens, UniProt P21802)
Compound,observed,action,technique,tested at,measurement,result
Cc1nn(C)cc1-c1nc2c(N3CCN(Cc4ccc(Cl)cc4)CC3)c(Cl)cnc2[nH]1,binding,,competition with immobilised ligand,1 µM,remaining binding,45%
Cn1cc(-c2cccc(N3CCc4c(sc5c4CC(C)(C)C5)C3=O)c2CO)cc(Nc2ccncn2)c1=O,enzyme activity,inhibitor,,1 µM,inhibition,14%
C#Cc1n[nH]c2c(-c3cn([C@@H](C)c4ccccc4)c(=O)[nH]c3=O)cc(F)cc12,enzyme activity,inhibitor,,0.1 µM,inhibition,1.6%
COc1ncccc1-c1cnn2ccc(N3CCN(C(=O)OC(C)C)CC3)nc12,binding,,competition with immobilised ligand,1 µM,remaining binding,82%
Cn1cncc1[C@](O)(COc1ccc(C#N)cc1-c1ccc(OC(F)(F)F)cc1)c1ccc(C#N)cc1,cell-free assay,,competition with immobilised ligand,1 µM,remaining binding,86%
Cn1cc(-c2cc(F)cc(N3CCn4c(cc5c4CCCC5)C3=O)c2CO)cc(Nc2ccc(N3CCN(C4COC4)CC3)cn2)c1=O,enzyme activity,inhibitor,,0.1 µM,inhibition,15%
C#Cc1n[nH]c2c(-c3cn([C@@H](C)c4ccccn4)c(=O)[nH]c3=O)cc(F)cc12,enzyme activity,inhibitor,,0.1 µM,inhibition,4.2%
O=c1[nH]c2ccccc2n1C1CCN(Cc2ccc(-c3[nH]c4cc5ncnc5cc4nc3-c3ccccc3)cc2)CC1,cell-free assay,,,0.5 µM,remaining signal,94.2%
N#CC1(c2ccccn2)CCN(Cc2cc(C(=O)O)c(=O)n3ccccc23)CC1,cell-free assay,,competition with immobilised ligand,1 µM,remaining binding,100%
Nc1ncc(-c2nc(N3CCOCC3)nc(N3CCOCC3)n2)c(C(F)F)n1,cell-free assay,,competition with immobilised ligand,10 µM,remaining binding,90%
CC(C)(C)c1cc(C=C(C#N)C#N)cc(Br)c1O,enzyme activity,inhibitor,,0.5 µM,remaining activity,96.4%
COCc1c(-c2cc3cc(C)cc(OC)c3s2)c2c(N)ncnn2c1CN1CCNC(=O)C1,cell-free assay,,competition with immobilised ligand,1 µM,inhibition,99.8%
